Reference: ChEMBL document CHEMBL3244402, “Branched-chain analogues of luteinizing hormone-releasing hormone” (1978)
Active and inactive are the calls of the source. No cut-off for these calls is given here. Square brackets hold non-standard residues; d marks the D form. Peptide text beside a SMILES is read from it. pGlu = O=C1CC[C@@H](C(=O)O)N1

Columns and labels:
Rattus norvegicus [1] = assay: In vivo activation of LH-RH receptor in immature rat assessed as release of luteinizing hormone in serum at 50 ng, sc measured over 4 hrs by double antibody radioimmunoassay; type: functional, organism-based
Method in brief: (§1)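 Immature male rats were injected sc with agonist, LH-RH or saline and followed over 0.25–4 h, with blood sampled at intervals. Serum LH was measured by double antibody radioimmunoassay and FSH by radioimmunoassay, against NIH-LH-S17 and NIAMD-rat-FSH-RP1 standards.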

Rattus norvegicus [2] = assay: In vivo activation of LH-RH receptor in immature rat assessed as release of follicle-stimulating hormone in serum at 50 ng, sc measured over 4 hrs by radioimmunoassay; type: functional, organism-based; method in brief: as §1
Rattus norvegicus [3] = assay: In vivo inhibition of LH-RH receptor in immature rat assessed as inhibition of LH-RH-stimulated luteinizing hormone release in serum at 300 ug, sc administered 0.5 hrs prior to LH-RH addition measured after 30 mins relative to vehicle-treated control; type: functional
Method in brief: (§2)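 Immature male rats received 300 μg peptide sc in 20% propylene glycol-saline, or vehicle alone. Synthetic LH-RH (200 ng) or saline was injected at the same time or later, over a 4-h period. Blood was taken 30 min after LH-RH. Serum LH and FSH were measured by radioimmunoassay (double antibody for LH), and percent inhibition of serum gonadotropin was calculated.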

Rattus norvegicus [4] = assay: In vivo inhibition of LH-RH receptor in immature rat assessed as inhibition of LH-RH-stimulated luteinizing hormone release in serum at 300 ug, sc administered 2 hrs prior to LH-RH addition measured after 30 mins relative to vehicle-treated control; type: functional; method in brief: as §2
Rattus norvegicus [5] = assay: Antiovulatory activity in Sprague-Dawley rat at 1 mg, sc administered at 12 pm on proestrous day relative to vehicle-treated control; type: functional
Method in brief: (§3)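 Adult female SD rats (~200 g), 14 h light/10 h dark, with vaginal smears checked daily from 14 days after arrival. Only rats with at least two successive regular 4-day cycles were used. Peptide was given sc in propylene glycol-saline on the proestrous afternoon. Rats were killed the next day and oviducts inspected for ova. Read-out was % inhibition of ovulation and ova count (±SE) in ovulating rats.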

Rattus norvegicus [6] = assay: In vivo inhibition of LH-RH receptor in immature rat assessed as inhibition of LH-RH-stimulated luteinizing hormone release in serum at 300 ug, sc administered 4 hrs prior to LH-RH addition measured after 30 mins relative to vehicle-treated control; type: functional; method in brief: as §2
Rattus norvegicus [7] = assay: In vivo inhibition of LH-RH receptor in immature rat assessed as inhibition of LH-RH-stimulated luteinizing hormone release in serum at 300 ug, sc administered 1 hr prior to LH-RH addition measured after 30 mins relative to vehicle-treated control; type: functional; method in brief: as §2
Rattus norvegicus [8] = assay: In vivo inhibition of LH-RH receptor in immature rat assessed as inhibition of LH-RH-stimulated follicle-stimulating hormone release in serum at 300 ug, sc administered 4 hrs prior to LH-RH addition measured after 30 mins relative to vehicle-treated control; type: functional; method in brief: as §2
Rattus norvegicus [9] = assay: In vivo inhibition of LH-RH receptor in immature rat assessed as inhibition of LH-RH-stimulated follicle-stimulating hormone release in serum at 300 ug, sc administered 1 hr prior to LH-RH addition measured after 30 mins relative to vehicle-treated control; type: functional; method in brief: as §2
Rattus norvegicus [10] = assay: Antiovulatory activity in Sprague-Dawley rat at 1.5 mg, sc administered at 9 am on proestrous day relative to vehicle-treated control; type: functional
Rattus norvegicus [11] = assay: In vivo activation of LH-RH receptor in immature rat assessed as release of follicle-stimulating hormone relative to control; type: functional; method in brief: as §1
Rattus norvegicus [12] = assay: In vivo activation of LH-RH receptor in immature rat assessed as release of luteinizing hormone relative to control; type: functional; method in brief: as §1
Rattus norvegicus [13] = assay: Antiovulatory activity in Sprague-Dawley rat at 1.5 mg, sc administered at 12 pm on proestrous day relative to vehicle-treated control; type: functional; method in brief: as §3

Row | Compound | inhibition (INH) (Rattus norvegicus [5]) [%] | inhibition (INH) (Rattus norvegicus [6]) [%] | inhibition (INH) (Rattus norvegicus [7]) [%] | inhibition (INH) (Rattus norvegicus [8]) [%] | inhibition (INH) (Rattus norvegicus [9]) [%] | other results
1 | CC(C)C[C@H](NC(=O)CNC(=O)[C@H](Cc1ccc(O)cc1)NC(=O)[C@H](CO)NC(=O)[C@H](Cc1c[nH]c2ccccc12)NC(=O)[C@H](Cc1cnc[nH]1)NC(=O)[C@@H]1CCC(=O)N1)C(=O)N[C@@H](CCCNC(=N)N)C(=O)N1CCC[C@H]1C(=O)NCC(N)=O |  |  |  |  |  | Activity (Rattus norvegicus [1]): Active; Activity (Rattus norvegicus [2]): Active
2 | CC(C)C[C@H](NC(=O)[C@@H](CCCCNC(=O)c1ccccc1)NC(=O)[C@H](Cc1ccc(O)cc1)NC(=O)[C@H](CO)NC(=O)[C@@H](Cc1c[nH]c2ccccc12)NC(=O)[C@@H](Cc1ccccc1)NC(=O)[C@@H]1CCC(=O)N1)C(=O)N[C@@H](CCCNC(=N)N)C(=O)N1CCC[C@H]1C(=O)NCC(N)=O | 11 | 0 |  |  |  | inhibition (INH) (Rattus norvegicus [3]): 76%; inhibition (INH) (Rattus norvegicus [4]): 40%
3 | CC(C)C[C@H](NC(=O)[C@@H](CCCCN)NC(=O)[C@H](Cc1ccc(O)cc1)NC(=O)[C@H](CO)NC(=O)[C@@H](Cc1c[nH]c2ccccc12)NC(=O)[C@@H](Cc1ccccc1)NC(=O)[C@@H]1CCC(=O)N1)C(=O)N[C@@H](CCCNC(=N)N)C(=O)N1CCC[C@H]1C(=O)NCC(N)=O ([pGlu][dF][dW]SY[dK]LRPG-NH2) | 0 | 38 | 36 | 18 | 37 | 
4 | CC(C)C[C@H](NC(=O)[C@@H](CCCCNC(=O)[C@H](Cc1ccc(O)cc1)NC(=O)[C@H](CO)NC(=O)[C@@H](Cc1c[nH]c2ccccc12)NC(=O)[C@@H](Cc1ccccc1)NC(=O)[C@@H]1CCC(=O)N1)NC(=O)[C@H](Cc1ccc(O)cc1)NC(=O)[C@H](CO)NC(=O)[C@@H](Cc1c[nH]c2ccccc12)NC(=O)[C@@H](Cc1ccccc1)NC(=O)[C@@H]1CCC(=O)N1)C(=O)N[C@@H](CCCNC(=N)N)C(=O)N1CCC[C@H]1C(=O)NCC(N)=O | 73 | 47 | 62 | 41 | 43 | inhibition (INH) (Rattus norvegicus [10]): 50%
5 | CC(C)C[C@H](NC(=O)[C@@H](Cc1ccccc1)NC(=O)[C@H](Cc1ccc(O)cc1)NC(=O)[C@H](CO)NC(=O)[C@@H](Cc1c[nH]c2ccccc12)NC(=O)[C@@H](Cc1ccccc1)NC(=O)[C@@H]1CCC(=O)N1)C(=O)N[C@@H](CCCNC(=N)N)C(=O)N1CCC[C@H]1C(=O)NCC(N)=O | 83 | 52 | 84 | 77 | 65 | inhibition (INH) (Rattus norvegicus [10]): 67%
6 | CC(C)C[C@H](NC(=O)[C@@H](CCCCN)NC(=O)[C@H](Cc1ccc(O)cc1)NC(=O)[C@H](CO)NC(=O)[C@H](Cc1c[nH]c2ccccc12)NC(=O)[C@H](Cc1cnc[nH]1)NC(=O)[C@@H]1CCC(=O)N1)C(=O)N[C@@H](CCCNC(=N)N)C(=O)N1CCC[C@H]1C(=O)NCC(N)=O |  |  |  |  |  | Activity (Rattus norvegicus [11]): 300%; Activity (Rattus norvegicus [12]): 300%
7 | COc1ccc2c(c1)c(CC(=O)NCCCC[C@@H](NC(=O)[C@H](Cc1ccc(O)cc1)NC(=O)[C@H](CO)NC(=O)[C@@H](Cc1c[nH]c3ccccc13)NC(=O)[C@@H](Cc1ccccc1)NC(=O)[C@@H]1CCC(=O)N1)C(=O)N[C@@H](CC(C)C)C(=O)N[C@@H](CCCNC(=N)N)C(=O)N1CCC[C@H]1C(=O)NCC(N)=O)c(C)n2C(=O)c1ccc(Cl)cc1 |  | 0 | 7 | 0 | 0 | inhibition (INH) (Rattus norvegicus [13]): 0%
8 | CC(=O)Oc1ccccc1C(=O)NCCCC[C@@H](NC(=O)[C@H](Cc1ccc(O)cc1)NC(=O)[C@H](CO)NC(=O)[C@@H](Cc1c[nH]c2ccccc12)NC(=O)[C@@H](Cc1ccccc1)NC(=O)[C@@H]1CCC(=O)N1)C(=O)N[C@@H](CC(C)C)C(=O)N[C@@H](CCCNC(=N)N)C(=O)N1CCC[C@H]1C(=O)NCC(N)=O |  | 18 | 57 | 13 | 23 | inhibition (INH) (Rattus norvegicus [13]): 11%
